From ChEMBL document CHEMBL3232728, “Synthesis, molecular docking and biological evaluation of metronidazole derivatives containing piperazine skeleton as potential antibacterial agents” (Bioorg Med Chem, 2014) come the findings set out here.

≈ marks a conversion by molar mass, not a printed value. Bounds are passed on as bounds.

Data set [1] is described as follows: Inhibition of Staphylococcus aureus TyrRS compound preincubated for 10 mins by liquid scintillation counting in presence of L-ring-3,5-[3H]tyrosine.
Data set [2] has as its system Escherichia coli. As to the kind of experiment: Antibacterial activity against Escherichia coli ATCC 25922 after 24 hrs by two-fold serial dilution method. Format: functional. To be noted: ATCC 25922, 24 h. In short, it runs like this:
(§1)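 Run in Mueller-Hinton medium, read by MTT method, with compounds tested in nutrient broth (NB) by two-fold serial dilution. Seeded broth containing microbial spores was prepared in NB from 24 h old cultures grown on nutrient agar.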

Data set [3] in a line: Toxicity in RBC (unknown origin) assessed as hemolysis. Format: cell-based. As to conditions: erythrocyte.
Data set [4] deals with Bacillus subtilis. In words: Antibacterial activity against Bacillus subtilis ATCC 530 after 24 hrs by two-fold serial dilution method. It is filed as functional. To be noted: ATCC 530, 24 h. In short, it runs like this:
as §1

Data set [5] has as its system Pseudomonas aeruginosa. In words: Antibacterial activity against Pseudomonas aeruginosa ATCC 27853 after 24 hrs by two-fold serial dilution method. To be noted: ATCC 27853, 24 h. Format: functional. The procedure, abridged: as §1
The subject of data set [6] is Staphylococcus aureus. As to the kind of experiment: Antibacterial activity against Staphylococcus aureus ATCC 25923 after 24 hrs by two-fold serial dilution method. As to conditions: ATCC 25923, 24 h. It is filed as functional. The procedure, abridged: as §1

One may read the IC50 as the point on the concentration scale where inhibition reaches its midpoint. In general, MIC refers to the lowest concentration that inhibits growth of the organism.

For `Cc1ncc([N+](=O)[O-])n1CCN1CCN(C(c2ccccc2)c2ccc(Cl)cc2)CC1` (configuration not stated), the IC50 in data set [1] is 1.72 µM. Besides, the MIC in data set [2] was above 50 µg/mL; in data set [4], 0.185 µg/mL (≈ 0.421 µM); in data set [5], above 50 µg/mL; in data set [6], 0.593 µg/mL (≈ 1.35 µM). Moreover, the LC30 in data set [3] is above 10000 µg/mL.
On to `Cc1ncc([N+](=O)[O-])n1CCN1CCN(c2cccc(C(F)(F)F)c2)CC1`, for which, in data set [1], the IC50 amounted to 15.3 µM. The MIC in data set [2] is above 50 µg/mL; in data set [4], 3.29 µg/mL (≈ 8.58 µM); in data set [5], above 50 µg/mL; in data set [6] it was 18.1 µg/mL (≈ 47.2 µM). Moreover, the LC30 in data set [3] was above 10000 µg/mL.
Regarding `Cc1ccc(N2CCN(CCn3c([N+](=O)[O-])cnc3C)CC2)c(C)c1`, in data set [1], the IC50 stood at 12.6 µM. The MIC in data set [2] was above 50 µg/mL; in data set [4], 4.31 µg/mL (≈ 12.6 µM); in data set [5], above 50 µg/mL; in data set [6] it was 1.61 µg/mL (≈ 4.69 µM). The LC30 in data set [3] is above 10000 µg/mL.
With `Cc1ncc([N+](=O)[O-])n1CCN1CCN(c2cccc(Cl)c2)CC1`, the IC50 in data set [1] is 10.5 µM. Also, the minimal inhibitory concentration (MIC) in data set [2] is above 50 µg/mL; in data set [4], 2.57 µg/mL (≈ 7.34 µM); in data set [5] it was above 50 µg/mL; in data set [6], 1.8 µg/mL (≈ 5.15 µM). Moreover, in data set [3], the LC30 was above 10000 µg/mL.
For `COc1cccc(N2CCN(CCn3c([N+](=O)[O-])cnc3C)CC2)c1`, the IC50 in data set [1] was 7.65 µM. The MIC in data set [2] was above 50 µg/mL; in data set [4], 0.805 µg/mL (≈ 2.33 µM); in data set [5], above 50 µg/mL; in data set [6], 0.656 µg/mL (≈ 1.9 µM). In addition, the LC30 in data set [3] was above 10000 µg/mL.
On to `Cc1ncc([N+](=O)[O-])n1CCN1CCN(c2ccccc2)CC1`, for which the IC50 in data set [1] is 20.5 µM. Moreover, the MIC in data set [2] was above 50 µg/mL; in data set [4], 1.55 µg/mL (≈ 4.92 µM); in data set [5], above 50 µg/mL; in data set [6], above 50 µg/mL. Further, the LC30 in data set [3] is above 10000 µg/mL.
For the compound `COc1ccccc1N1CCN(CCn2c([N+](=O)[O-])cnc2C)CC1`, in data set [1], the IC50 is 1.12 µM. In addition, the MIC in data set [2] is above 50 µg/mL; in data set [4], 0.272 µg/mL (≈ 0.787 µM); in data set [5], above 50 µg/mL; in data set [6] it was 0.583 µg/mL (≈ 1.69 µM). For the same compound, in data set [3], the LC30 is above 10000 µg/mL.
For `COc1ccc(N2CCN(CCn3c([N+](=O)[O-])cnc3C)CC2)cc1`, the IC50 in data set [1] came out at 0.0067 µM. For the same compound, the MIC in data set [2] is above 50 µg/mL; in data set [4], 0.033 µg/mL (≈ 0.0955 µM); in data set [5], above 50 µg/mL; in data set [6] it was 0.123 µg/mL (≈ 0.356 µM). The LC30 in data set [3] is above 10000 µg/mL.
As for `Cc1ncc([N+](=O)[O-])n1CCN1CCN(C(c2ccc(F)cc2)c2ccc(F)cc2)CC1`, the IC50 in data set [1] stood at 25.8 µM. For the same compound, the MIC in data set [2], in data set [4], in data set [5] and in data set [6] was above 50 µg/mL in each case. In data set [3], the LC30 was above 10000 µg/mL.
On to `Cc1ncc([N+](=O)[O-])n1CCN1CCN(c2ccc(Cl)c(Cl)c2)CC1`, for which the IC50 in data set [1] was determined as 16.2 µM. The MIC was above 50 µg/mL in data set [2], 6.83 µg/mL (≈ 17.8 µM) in data set [4], above 50 µg/mL in data set [5] and 11.6 µg/mL (≈ 30.1 µM) in data set [6]. The LC30 in data set [3] is above 10000 µg/mL.
Turning to `Cc1ncc([N+](=O)[O-])n1CCN1CCN(c2ccccc2Cl)CC1`, in data set [1], the IC50 is 0.0086 µM. Besides, the minimal inhibitory concentration (MIC) in data set [2] is above 50 µg/mL; in data set [4] it was 0.142 µg/mL (≈ 0.406 µM); in data set [5], above 50 µg/mL; in data set [6], 0.203 µg/mL (≈ 0.58 µM). For the same compound, the LC30 in data set [3] was above 10000 µg/mL.
Turning to `Cc1ncc([N+](=O)[O-])n1CCN1CCN(c2ccccc2F)CC1`, in data set [1], the IC50 stood at 23.4 µM. In addition, the MIC in data set [2] is above 50 µg/mL; in data set [4] it was above 50 µg/mL; in data set [5], above 50 µg/mL; in data set [6] it was 17.1 µg/mL (≈ 51.3 µM). Further, the LC30 in data set [3] was above 10000 µg/mL.
`CC1(C)S[C@@H]2[C@H](NC(=O)Cc3ccccc3)C(=O)N2[C@H]1C(=O)O` [PENICILLIN G]: the MIC worked out at 22.8 µg/mL (≈ 68.3 µM) in data set [2], 0.335 µg/mL (≈ 1 µM) in data set [4], 18.6 µg/mL (≈ 55.7 µM) in data set [5] and 1.02 µg/mL (≈ 3.06 µM) in data set [6].
In the case of `Cc1ncc([N+](=O)[O-])n1CCN1CCN(c2cccc(Cl)c2Cl)CC1`, the IC50 in data set [1] came out at 13.6 µM. Moreover, the MIC in data set [2] was above 50 µg/mL; in data set [4], 14.4 µg/mL (≈ 37.4 µM); in data set [5], above 50 µg/mL; in data set [6] it was 11.1 µg/mL (≈ 28.9 µM). The LC30 in data set [3] was above 10000 µg/mL.
As for `O=C(N[C@H](CO)[C@H](O)c1ccc([N+](=O)[O-])cc1)C(Cl)Cl` [CHLORAMPHENICOL], the MIC turned out to be 0.064 µg/mL (≈ 0.198 µM) in data set [2], 0.078 µg/mL (≈ 0.241 µM) in data set [4] and 0.178 µg/mL (≈ 0.551 µM) in data set [6].
For `Cc1ncc([N+](=O)[O-])n1CCN1CCN(c2ccc(F)cc2)CC1`, the IC50 in data set [1] is 25.2 µM. The MIC in data set [2], in data set [4], in data set [5] and in data set [6] was above 50 µg/mL throughout. Also, the LC30 in data set [3] is above 10000 µg/mL.
Take `Cc1ncc([N+](=O)[O-])n1CCN1CCN(C(c2ccccc2)c2ccccc2)CC1`: the IC50 in data set [1] worked out at 0.0024 µM. Further, the MIC in data set [2] was above 50 µg/mL; in data set [4] it was 0.011 µg/mL (≈ 0.0271 µM); in data set [5] it was above 50 µg/mL; in data set [6] it was 0.003 µg/mL (≈ 0.0074 µM). In data set [3], the LC30 is above 10000 µg/mL.
